From ChEMBL document CHEMBL3865827, “A novel class of ethacrynic acid derivatives as promising drug-like potent generation of anticancer agents with established mechanism of action” (Eur J Med Chem, 2016)
Activity calls are given as the source filed them. The rule behind the calls is not given here.

Experiments:
KB [1] = assay: Induction of necrosis in human KB cells assessed as increase in LDH release at 7 uM after 24 to 48 hrs by fluorescence assay; assay type: functional, cell-based
HL-60 [2] = assay: Induction of apoptosis in human HL60 cells assessed as dead cells at 5 uM after 24 hrs by Annexin V/7AAD-dual staining based FACS analysis
HL-60 [3] = assay: Induction of apoptosis in human HL60 cells assessed as intact cells at 5 uM after 24 hrs by Annexin V/7AAD-dual staining based FACS analysis (reference value: 91.6 %); assay type: functional
How it was run: (§1)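 HL60 cells treated 24 h with EA (10 or 50 µM) or derivatives (5 µM); controls vehicle only. Annexin V/7-AAD staining, flow cytometry; cells classed as dead, necrotic/late apoptotic, intact or early apoptotic, as percentages.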

[4] = Antiproliferative activity against Cyprinus carpio EPC after 24 to 72 hrs by MTS assay
[5] = Antiproliferative activity against human KB cells after 24 to 72 hrs by MTS assay; assay type: functional, cell-based
How it was run: (§2)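 Cells plated, then dosed 24 h later with compounds in DMSO (1% final; controls DMSO alone), exposed 24 or 72 h. Proliferation inhibition measured as previously reported (MTS/NADH reagent). IC50 from duplicate experiments over 0.5 nM–100 µM. KB grown in D-MEM with 10% fetal calf serum, penicillin, streptomycin, fungizone, 5% CO2; other lines in complete RPMI. EPC are quiescent Cyprinus carpio endothelial progenitor cells.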

HL-60 [6] = assay: Induction of apoptosis in human HL60 cells assessed as necrotic/late apoptotic cells at 5 uM after 24 hrs by Annexin V/7AAD-dual staining based FACS analysis (reference value: 0.6 %); assay type: functional; how it was run: as §1
[7] = Antiproliferative activity against human HL60 cells after 24 to 72 hrs by MTS assay; assay type: functional, cell-based; conditions: HL-60; how it was run: as §2
MRC5 [8] = assay: Induction of necrosis in human MRC5 SV2 cells assessed as increase in LDH release at 7 uM after 24 to 48 hrs by fluorescence assay; assay type: functional, cell-based
HL-60 [9] = assay: Induction of apoptosis in human HL60 cells assessed as necrotic/late apoptotic cells at 5 uM after 24 hrs by Annexin V/7AAD-dual staining based FACS analysis
HL-60 [10] = assay: Selectivity index, ratio of IC50 for Cyprinus carpio EPC to IC50 for human HL60 cells
HL60 (Homo sapiens) = assay: Effect on 24 hrs pretreated human HL60 cells assessed as reduction in endogenous GSH content at 7 uM measured for 60 mins by fluorescence assay; conditions: HL-60
HL-60 [11] = assay: Induction of apoptosis in human HL60 cells assessed as early apoptotic cells at 5 uM after 24 hrs by Annexin V/7AAD-dual staining based FACS analysis (reference value: 7.7 %); assay type: functional; how it was run: as §1
HL-60 [12] = assay: Induction of apoptosis in human HL60 cells assessed as caspase 3/7 activation at 5 uM preincubated for 24 hrs after 180 mins by fluorescence assay; assay type: functional, cell-based
How it was run: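 HL60 cells treated 24 h with EA (50 µM), derivatives (5 µM) or doxorubicin (50 nM, positive control), then caspase-3 activity assayed by fluorescence (ex 360, em 435 nm) at 0, 30, 60, 120 and 180 min. Rate from slope of linear phase, expressed as fold-activation over DMSO-treated HL60.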

HCT-116 [13] = assay: Induction of necrosis in human HCT116 cells assessed as increase in LDH release at 7 uM after 24 to 48 hrs by fluorescence assay; assay type: functional, cell-based
KB [14] = assay: Selectivity index, ratio of IC50 for Cyprinus carpio EPC to IC50 for human KB cells
HL-60 [15] = assay: Induction of apoptosis in human HL60 cells assessed as intact cells at 5 uM after 24 hrs by Annexin V/7AAD-dual staining based FACS analysis; assay type: functional, cell-based; how it was run: as §1
[16] = Cytotoxicity against human HL60 cells assessed as reduction in cell viability after 24 hrs by MTS assay; assay type: functional, cell-based; conditions: HL-60, 24 h
HL-60 [17] = assay: Induction of apoptosis in human HL60 cells assessed as early apoptotic cells at 5 uM after 24 hrs by Annexin V/7AAD-dual staining based FACS analysis; assay type: functional, cell-based; how it was run: as §1
HL-60 [18] = assay: Induction of apoptosis in human HL60 cells assessed as dead cells at 5 uM after 24 hrs by Annexin V/7AAD-dual staining based FACS analysis (reference value: 0.1 %); assay type: functional
HL-60 [19] = assay: Antiproliferative activity against human HL60 cells at 7 uM after 24 hrs by viacount-reagent based FACS analysis
HL-60 [20] = assay: Antiproliferative activity against human HL60 cells at 50 uM after 24 hrs by viacount-reagent based FACS analysis
HCT-116 [21] = assay: Induction of necrosis in human HCT116 cells assessed as increase in LDH release 50 uM after 24 to 48 hrs by fluorescence assay; assay type: functional, cell-based
[22] = Cell cycle arrest in human HL60 cells assessed as accumulation at G0/G1 phase at 2.5 uM after 48 hrs by propidium iodide-staining based FACS analysis (reference value: 43.8 %); assay type: functional; conditions: HL-60
How it was run: (§3)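 HL60 cells, 25,000 per well, exposed 24 and 48 h to 2.5 µM compounds; controls DMSO (1% final). Propidium iodide staining, flow cytometry; fractions in sub-G1, G0/G1, S and G2/M quantified.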

HL-60 [23] = assay: Induction of apoptosis in human HL60 cells assessed as intact cells at 50 uM after 24 hrs by Annexin V/7AAD-dual staining based FACS analysis (reference value: 91.6 %); assay type: functional; how it was run: as §1
[24] = Cell cycle arrest in human HL60 cells assessed as accumulation at S phase at 2.5 uM after 24 hrs by propidium iodide-staining based FACS analysis (reference value: 48.9 %); assay type: functional; conditions: HL-60; how it was run: as §3
HL-60 [25] = assay: Induction of apoptosis in human HL60 cells assessed as early apoptotic cells at 10 uM after 24 hrs by Annexin V/7AAD-dual staining based FACS analysis (reference value: 7.7 %); assay type: functional; how it was run: as §1
[26] = Antiproliferative activity against human HCT116 cells after 24 to 72 hrs by MTS assay; assay type: functional, cell-based; conditions: HCT-116
[27] = Cell cycle arrest in human HL60 cells assessed as accumulation at G2/M phase at 2.5 uM after 24 hrs by propidium iodide-staining based FACS analysis (reference value: 5.1 %); assay type: functional; conditions: HL-60; how it was run: as §3
[28] = Cell cycle arrest in human HL60 cells assessed as accumulation at S phase at 2.5 uM after 48 hrs by propidium iodide-staining based FACS analysis (reference value: 52.6 %); assay type: functional; conditions: HL-60; how it was run: as §3
KB [29] = assay: Induction of necrosis in human KB cells assessed as increase in LDH release at 50 uM after 24 to 48 hrs by fluorescence assay; assay type: functional, cell-based
[30] = Antiproliferative activity against human SKOV3 cells after 24 to 72 hrs by MTS assay; assay type: functional, cell-based; conditions: SK-OV-3
HL-60 [31] = assay: Induction of apoptosis in human HL60 cells assessed as necrotic/late apoptotic cells at 50 uM after 24 hrs by Annexin V/7AAD-dual staining based FACS analysis (reference value: 0.6 %); assay type: functional; how it was run: as §1
HL-60 [32] = assay: Induction of apoptosis in human HL60 cells assessed as early apoptotic cells at 10 to 50 uM after 24 hrs by Annexin V/7AAD-dual staining based FACS analysis; assay type: functional, cell-based; how it was run: as §1
[33] = Cell cycle arrest in human HL60 cells assessed as accumulation at sub G1 phase at 2.5 uM after 48 hrs by propidium iodide-staining based FACS analysis (reference value: 1.4 %); assay type: functional; conditions: HL-60; how it was run: as §3
HL-60 [34] = assay: Induction of apoptosis in human HL60 cells assessed as dead cells at 50 uM after 24 hrs by Annexin V/7AAD-dual staining based FACS analysis (reference value: 0.1 %); assay type: functional
HL-60 [35] = assay: Induction of apoptosis in human HL60 cells assessed as dead cells at 10 uM after 24 hrs by Annexin V/7AAD-dual staining based FACS analysis (reference value: 0.1 %); assay type: functional
HL-60 [36] = assay: Induction of apoptosis in human HL60 cells assessed as necrotic/late apoptotic cells at 10 to 50 uM after 24 hrs by Annexin V/7AAD-dual staining based FACS analysis
[37] = Antiproliferative activity against human OVCAR8 cells after 24 to 72 hrs by MTS assay; assay type: functional, cell-based; conditions: OVCAR-8
HL-60 [38] = assay: Induction of apoptosis in human HL60 cells assessed as early apoptotic cells at 50 uM after 24 hrs by Annexin V/7AAD-dual staining based FACS analysis (reference value: 7.7 %); assay type: functional; how it was run: as §1
[39] = Antiproliferative activity against human PC3 cells after 24 to 72 hrs by MTS assay; assay type: functional, cell-based; conditions: PC-3
[40] = Cell cycle arrest in human HL60 cells assessed as accumulation at G0/G1 phase at 2.5 uM after 24 hrs by propidium iodide-staining based FACS analysis (reference value: 43.5 %); assay type: functional; conditions: HL-60; how it was run: as §3
HL-60 [41] = assay: Induction of apoptosis in human HL60 cells assessed as dead cells at 10 to 50 uM after 24 hrs by Annexin V/7AAD-dual staining based FACS analysis
HL-60 [42] = assay: Induction of apoptosis in human HL60 cells assessed as intact cells at 10 to 50 uM after 24 hrs by Annexin V/7AAD-dual staining based FACS analysis; assay type: functional, cell-based; how it was run: as §1
[43] = Antiproliferative activity against human MCF7 cells after 24 to 72 hrs by MTS assay; assay type: functional, cell-based
[44] = Cell cycle arrest in human HL60 cells assessed as accumulation at G2/M phase at 2.5 uM after 48 hrs by propidium iodide-staining based FACS analysis (reference value: 2.2 %); assay type: functional; conditions: HL-60; how it was run: as §3
HL-60 [45] = assay: Induction of apoptosis in human HL60 cells assessed as intact cells at 10 uM after 24 hrs by Annexin V/7AAD-dual staining based FACS analysis (reference value: 91.6 %); assay type: functional; how it was run: as §1
MRC5 [46] = assay: Induction of necrosis in human MRC5 SV2 cells assessed as increase in LDH release at 50 uM after 24 to 48 hrs by fluorescence assay; assay type: functional, cell-based
[47] = Cell cycle arrest in human HL60 cells assessed as accumulation at sub G1 phase at 2.5 uM after 24 hrs by propidium iodide-staining based FACS analysis (reference value: 2.6 %); assay type: functional; conditions: HL-60; how it was run: as §3
HL-60 [48] = assay: Induction of apoptosis in human HL60 cells assessed as necrotic/late apoptotic cells at 10 uM after 24 hrs by Annexin V/7AAD-dual staining based FACS analysis (reference value: 0.6 %); assay type: functional; how it was run: as §1

SMILES: C=C(CC)C(=O)c1ccc(OCC(=O)OCCc2ccc(O)cc2)c(Cl)c1Cl
- Activity (KB [1]): Active
- Activity (HL-60 [2]): Active
- Activity (HL-60 [3]): 47.3%
- IC50 [4]: 3.7 µM
- IC50 [5]: 0.9 µM
- Activity (HL-60 [6]): 10%
- IC50 [7]: 1.4 µM
- Activity (MRC5 [8]): Active
- Activity (HL-60 [9]): Active
- Ratio IC50 (HL-60 [10]): 2.65
- GSH reduction activity (HL60 (Homo sapiens)): Active
- Activity (HL-60 [11]): 42.5%
- Activity (HL-60 [12]): Active
- Activity (HCT-116 [13]): Active
- Ratio IC50 (KB [14]): 4
- Activity (HL-60 [15]): Active
- IC50 [16]: 2.9 µM
- Activity (HL-60 [17]): Active
- Activity (HL-60 [18]): 0.2%
- Activity (HL-60 [19]): Active

SMILES: C=C(CC)C(=O)c1ccc(OCC(=O)O)c(Cl)c1Cl [ETHACRYNIC ACID]
- Activity (HL-60 [20]): Active
- Activity (HCT-116 [21]): Active
- Activity [22]: 41.5%
- Activity (HL-60 [23]): 57.9%
- Activity [24]: 43.6%
- Activity (HL-60 [25]): 11.2%
- IC50 [26]: 75 µM
- IC50 [4]: > 100 µM
- Activity [27]: 8.3%
- Activity [28]: 54.1%
- IC50 [5]: 11 µM
- Activity (KB [29]): Active
- IC50 [30]: > 100 µM
- IC50 [7]: 46 µM
- Activity (HL-60 [31]): 0.8%
- Ratio IC50 (HL-60 [10]): >2
- Activity (HL-60 [32]): Active
- Activity [33]: 3.1%
- Activity (HL-60 [34]): 0%
- Activity (HL-60 [35]): 0.1%
- Activity (HL-60 [36]): Active
- IC50 [37]: 72 µM
- Activity (HL-60 [38]): 41.3%
- IC50 [39]: 75 µM
- Activity [40]: 45.4%
- Activity (HL-60 [41]): Active
- Activity (HL-60 [42]): Active
- Ratio IC50 (KB [14]): >9
- IC50 [43]: 41 µM
- Activity [44]: 1.3%
- IC50 [16]: 38 µM
- Activity (HL-60 [45]): 87.8%
- Activity (MRC5 [46]): Active
- Activity [47]: 2.7%
- Activity (HL-60 [48]): 0.9%
